Reference: PubChem BioAssay
Calls of active or inactive are those of the source.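 Rule for the calls, unless noted: active = GFP response above 150% of the DMSO level; inconclusive = fewer than 70 events counted for a yeast strain; inactive = the rest.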

Experiments:
[1] = hit retest on RPL19A-GFP reporter strain – cell-based, S. cerevisiae, flow cytometry, cherry picks, mother/daughter gates, confirmation (AID 2270;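 active = GFP response below 50% of the DMSO control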); settings: 3 h, at 10 µM, stronger effect = lower value, 100 = same GFP as DMSO wells
[2] = yeast TOR pathway reporter LAP4-GFP change – cell-based, cherry picks, flow cytometry, mother/daughter gates, confirmation (AID 2271;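 active = GFP response above 150% of the DMSO control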;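 note: ratio of sample to DMSO plate mean so 100% equals DMSO level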); settings: S. cerevisiae LAP4-GFP strain, 3 h, at 10 µM, stronger effect = higher value, 100 means same as DMSO control
How it was run: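 System: GFP-fusion yeast strain | Input: Yeast cells seeded at OD600 of 0.2 | Technique: HT flow cytometry, GFP fluorescence channel | Read-out: % GFP response vs DMSO | Dosing: Single test-compound dose, 10 µM final | Controls: Positive rapamycin (400 ng/mL), negative DMSO | Times: 3 h treatment at 30 °C with rotation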

[3] = TOR pathway reporter MEP2-GFP, retest of hits – S. cerevisiae, flow cytometry GFP, cherry picks, confirmation (AID 2272;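 active = GFP response above 150% of the DMSO control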;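 note: ratio of well signal to plate DMSO mean so 100% equals DMSO level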); settings: S. cerevisiae MEP2-GFP strain, 3 h, at 10 µM, stronger effect = higher value
[4] = yeast AGP1-GFP fluorescence change, single-dose – cell-based, flow cytometry, S. cerevisiae, cherry picks, confirmation (AID 2273);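 note: median GFP channel fluorescence over the whole cell population gate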; settings: S. cerevisiae AGP1-GFP strain, 3 h, at 10 µM
[5] = TOR pathway CIT2 reporter hit retest – S. cerevisiae, GFP fusion, cherry picks, mother/daughter gates, confirmation (AID 2274); settings: S. cerevisiae CIT2-GFP strain, flow cytometry, 3 h, at 10 µM, stronger effect = higher value
[6] = measured here: daughter cell gate
[7] = measured here: mother cell gate
[8] = measured here: daughter cell gate response
[9] = measured here: mother cell gate response

Row | SMILES | GFP response vs DMSO [1] | GFP response vs DMSO [1, 6] [%] | GFP response vs DMSO [1, 7] [%] | GFP response relative to DMSO [2] | GFP response relative to DMSO [2, 8] [%] | GFP response relative to DMSO [2, 9] [%] | GFP response vs DMSO [3] | GFP response, % of DMSO [4] | GFP response, % of DMSO [5] | GFP response, % of DMSO [5, 6] [%] | GFP response, % of DMSO [5, 7] [%]
1 | O=C(c1ccc(OCC2CCCO2)cc1)N1CCN(c2ccccc2)CC1 (configuration not stated) | 98.7% (inactive) | 98.4 | 98.4 | 104% (inactive) | 102 | 105 | 103% (inactive) | 102% (inactive) | 100% (inactive) | 101 | 100
2 | Cn1cc(/C=C/c2cc[n+](C)cc2)c2cc(F)ccc21 | 102% (inactive) | 102 | 102 | 115% (inactive) | 117 | 116 | 134% (inactive) | 103% (inactive) | 115% (inactive) | 116 | 114
3 | COc1ccc([N+](=O)[O-])c(S(=O)(=O)c2ccccc2)n1 | 93.7% (inactive) | 95.8 | 90.8 | 195% (active) | 170 | 204 | 112% (inactive) | 113% (inactive) | 86% (inactive) | 96.8 | 75.8
4 | N=C1S/C(=C\c2ccco2)C(=O)N1c1nccs1 | 109% (inactive) | 108 | 100 | 168% (active) | 145 | 168 | 112% (inactive) | 95.7% (inactive) | 108% (inactive) | 108 | 103
5 | Cc1ccc(C(=O)OCC(=O)Nc2ccccc2Sc2ccccc2)cc1C | 99% (inactive) | 97.8 | 99.7 | 96.1% (inactive) | 99.7 | 97.2 | 96.6% (inactive) | 99.3% (inactive) | 103% (inactive) | 103 | 105
6 | CCCN(Cc1nnc(-c2ccccc2Cl)o1)C(=O)c1cc([N+](=O)[O-])cc([N+](=O)[O-])c1 | 97.3% (inactive) | 98.4 | 96.1 | 97.7% (inactive) | 96 | 98.4 | 101% (inactive) | 98.6% (inactive) | 94.4% (inactive) | 94 | 94.9
7 | O=C(CCc1ccccc1)NNC(=S)NC(=O)c1ccccc1 | 106% (inactive) | 106 | 107 | 186% (active) | 180 | 185 | 116% (inactive) | 100% (inactive) | 106% (inactive) | 113 | 100
8 | Cc1cc(NC(=O)c2cncc(Br)c2)ccc1NC(=O)c1cc2ccccc2o1 | 102% (inactive) | 100 | 104 | 90.2% (inactive) | 87.9 | 95.2 | 109% (inactive) | 95% (inactive) | 99.1% (inactive) | 98.1 | 97.7
9 | O=C(O)CCc1ccc(-c2ccc(Cl)cc2)o1 | 99% (inactive) | 91.7 | 97.2 | 138% (inactive) | 128 | 140 | 99% (inactive) | 85.4% (inactive) | 94.4% (inactive) | 88.4 | 94.4
10 | COc1ccc(N2CCN(C(=O)c3ccc(C)cc3Cl)CC2)cc1 | 101% (inactive) | 98.1 | 102 | 97.4% (inactive) | 98.7 | 99.3 | 104% (inactive) | 95.9% (inactive) | 92.6% (inactive) | 93.2 | 92.3
11 | COc1ccc2c(c1)c(/C=C/c1cc[n+](C)cc1)cn2C | 105% (inactive) | 107 | 106 | 136% (inactive) | 143 | 134 | 162% (inactive) | 111% (inactive) | 150% (inactive) | 158 | 145
12 | Oc1c(Br)cc(Br)cc1C=Nc1ccc2[nH]ncc2c1 | 99.5% (inactive) | 89.2 | 97.2 | 185% (active) | 124 | 176 | 112% (inactive) | 102% (inactive) | 96.4% (inactive) | 102 | 87.5
13 | O=C(NNC1=NCCC1)c1cccc(Br)c1 | 98% (inactive) | 98.5 | 97.9 | 100% (inactive) | 97.9 | 99.5 | 99.5% (inactive) | 97.5% (inactive) | 96.4% (inactive) | 96.4 | 94.5
14 | COc1ccccc1-c1nnc(NC(=O)c2ccc(S(=O)(=O)N(C)C)cc2)o1 | 99.2% (inactive) | 98.6 | 98.7 | 111% (inactive) | 112 | 109 | 119% (inactive) | 93.3% (inactive) | 105% (inactive) | 106 | 106
15 | CCOc1ccc(C(C)=O)cc1N1C(=O)C2C3C=CC(O3)C2C1=O (configuration not stated) | 100% (inactive) | 105 | 95.6 | 136% (inactive) | 132 | 136 | 103% (inactive) | 97.9% (inactive) | 110% (inactive) | 110 | 104
16 | Cc1nn(C)c(C(=O)Sc2cccc(Cl)c2)c1[N+](=O)[O-] | 99.6% (inactive) | 97.6 | 99.4 | 126% (inactive) | 114 | 130 | 121% (inactive) | 102% (inactive) | 104% (inactive) | 103 | 101
17 | CC(Oc1cccc(Cl)c1)C(=O)Nc1nc(-c2ccccn2)cs1 (configuration not stated) | 105% (inactive) | 97 | 103 | 161% (active) | 140 | 167 | 104% (inactive) | 90.8% (inactive) | 86.1% (inactive) | 93.2 | 81.6
18 | COc1ccc(C(c2c(C)[nH]n(C(N)=S)c2=O)C(C#N)C#N)cc1 (configuration not stated) | 105% (inactive) | 96.2 | 98.8 | 317% (active) | 246 | 299 | 104% (inactive) | 101% (inactive) | 89.2% (inactive) | 92.7 | 79.3
19 | CN=C(NC)SC1CC(=O)N(c2ccccc2)C1=O (configuration not stated) | 99.3% (inactive) | 97.8 | 102 | 99.8% (inactive) | 98.7 | 103 | 97.8% (inactive) | 93.5% (inactive) | 92.6% (inactive) | 93.2 | 91.2
20 | CNC(=O)/C(C#N)=C/c1c(N2CCCCCC2)nc2ccccn2c1=O | 98.7% (inactive) | 100 | 98.2 | 104% (inactive) | 104 | 106 | 112% (inactive) | 98.6% (inactive) | 108% (inactive) | 110 | 108
21 | Cc1cc(C)c(C)c(S(=O)(=O)ON2C(=O)c3ccccc3C2=O)c1C | 103% (inactive) | 97.5 | 94.1 | 206% (active) | 170 | 204 | 114% (inactive) | 97.3% (inactive) | 105% (inactive) | 113 | 91
22 | Cc1ccc(C(=O)Nc2nnc(CC(=O)N/N=C/c3ccc(O)c(O)c3)s2)cc1 | 97.8% (inactive) | 99 | 95.9 | 94.1% (inactive) | 92.9 | 95.4 | 103% (inactive) | 104% (inactive) | 103% (inactive) | 103 | 104
